Results published in PMC4327868 (Chemical research in toxicology, 2013).

Legend:
Type in all cases: cell-based
PC6-3 cells [1] = assay: Cytotoxicity by lactate dehydrogenase; conditions: 4 h, even at high concentrations (900 μM)
PC6-3 cells [2] = assay: DA-supplemented dopamine metabolism; conditions: 10 μM dieldrin, cells spiked with 100 μM DA 15 min prior, 4 h, vs control
Summary of the method: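 PC6-3 cells seeded at 6 × 10^4 cells/well, NGF-differentiated (50 ng/mL, 4 days), and given 100 μM DA 15 min before 4 h exposure to test compound (10, 30, 100 or 300 μM) in HEPES-buffered saline. Extracellular DOPAL was measured by capillary C18 HPLC with photodiode-array detection and quantified against a standard curve. Reported as % control; mean ± SEM, n = 3 or 4.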

PC6-3 cells [3] = assay: Extracellular dopamine metabolites; conditions: 300 μM
Summary of the method: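 NGF-differentiated PC6-3 cells were given test compound (0, 10, 25, 50, 100 or 300 μM; 0.6% DMSO) in HEPES-buffered saline, pH 7.4. Extracellular aliquots taken at 0, 1 and 4 h went into 5% perchloric acid and were centrifuged. DOPAL, DOPAC and DOPET were run on isocratic C18 HPLC (0.1% TFA, 6% ACN), read at 202/280 nm, and quantified against standard curves. Mean ± SD, n = 3.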

## ClC1=C(Cl)C2(Cl)C3C4CC(C5OC45)C3C1(Cl)C2(Cl)Cl (stereo not drawn) [endrin]
PC6-3 cells [1]
  cytotoxicity (LDH release): no cytotoxicity

## ClC1=C(Cl)[C@]2(Cl)[C@@H]3[C@@H]4C[C@@H]([C@H]5O[C@@H]45)[C@@H]3[C@@]1(Cl)C2(Cl)Cl [dieldrin]
PC6-3 cells [2]
  increase in extracellular DOPAL levels: ~200%

## ClC1=C(Cl)C2(Cl)C3CC4OC4CC3C1(Cl)C2(Cl)Cl (stereo not drawn) [desmethylene dieldrin, 1,8,9,10,11,11-Hexachloro-4,5-epoxy-2,3-7,6-endotricyclo[6.2.1.0^2,7]undec-9-ene]
PC6-3 cells [3]
  increase of extracellular DOPAL concentration: 10 fold
